This note sets out measurements from ChEMBL document CHEMBL1133838, “Novel 5-vinyl pyrimidine nucleosides with potent anti-hepatitis B virus activity” (Bioorg Med Chem Lett, 2001).

The species entered for test [1] is Homo sapiens. As to the kind of experiment: Concentration required to reduce the proliferation of PHA stimulated human peripheral blood T lymphocytes. Type of test: functional. In short, it runs like this: (§1)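 Fresh human peripheral blood T lymphocytes stimulated with PHA and grown with drug. Cellular DNA synthesis followed by [methyl-3H]thymidine incorporation. Value is the concentration (μg/mL) reducing proliferation to 50% of untreated PHA-stimulated controls. Tested up to 50 μg/mL.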

Test [2] has as its system Vero. Put plainly: Compound was evaluated for cytotoxicity against stationary Vero cells using MTT assay. Format: functional. To be noted: Chlorocebus sabaeus. In short, it runs like this: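 Stationary Vero cells exposed to drug for 3 days. Viability read by MTT assay against untreated controls. CC50 taken as the concentration (μg/mL) giving 50% loss of viability. ">" means 50% was not reached at the highest concentration tested.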
For orientation: Tetrazolium dyes change colour on reduction, which living cells bring about.

For test [3], the system named is Vero. Put plainly: Concentration required to inhibit plaque formation by HSV-1 strain KOS (TK+) in monolayers of vero cells. Format: functional, cell-based. The following applies: Chlorocebus sabaeus. In short, it runs like this: (§2)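 Vero cells seeded one day ahead. Infected with HSV-1 KOS (TK+) or TK-deficient KOSSB at ~100 PFU/well for 1 h at 37 °C. Inoculum replaced by medium with serial drug dilutions in duplicate, then refined by 1:2 dilutions. Acyclovir control at 5 and 1 μg/mL (TK+) or 50, 25, 10, 1 μg/mL (TK−). After 48 h at 37 °C, fixed with methanol and Giemsa-stained. Plaques counted against no-drug wells for EC50.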

Test [4] has as its system Vero. As to the kind of experiment: Concentration required to inhibit plaque formation by HSV-1 strain KOSSB (TK-) in monolayers of vero cells. Type of test: functional, cell-based. To be noted: Chlorocebus sabaeus. In short, it runs like this: as §2
The test system of the next test is Nucleic Acid. Put plainly: Concentration required to reduce the viral DNA in infected cells to 50% of untreated infected controls. To be noted: Duck hepatitis B virus. Format: functional, cell-based. In short, it runs like this: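 Confluent primary hepatocyte cultures from chronically DHBV-infected Pekin ducks treated with drug. Viral DNA in cells measured against untreated infected controls. EC50 in μg/mL. Three independent experiments, with the range of EC50 reported.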

For a further test, the system named is Duck hepatitis B virus. Put plainly: Percent inhibition of viral DNA in the presence of 10 ug/mL compound compared to untreated infected controls in duck hepatocytes.
The species entered for test [5] is Homo sapiens. As to the kind of experiment: Concentration required to reduce the proliferation of PHA stimulated human peripheral blood T lymphocytes to 50% of untreated PHA Stimulated control. Type of test: functional. In short, it runs like this: as §1

Each structure is given as a SMILES string. Converted amounts (≈) assume the structure as drawn.

What is called IC50 is the concentration that inhibits the measured activity by half. Low readings indicate inhibition by little substance, high ones a need for much substance. Usually CC50 stands for the concentration giving 50% cytotoxicity. A higher CC50 goes with better tolerance by the cells. A word on the EC50: it is the midpoint of the concentration-response curve. Low values mean higher potency in that assay, high ones lower potency in that assay. Broadly, the Inhibition is the relative decrease from the control value, in per cent. As for `C=Cc1cn(COC(CO)CO)c(=O)[nH]c1=O`, the IC50 in the test filed under Homo sapiens [1] was > 50 µg/mL. In addition, the CC50 with Vero [2] was > 100 µg/mL. For the same compound, the EC50 is > 25 µg/mL with Vero [3], > 50 µg/mL in the test with Vero [4] and 1 µg/mL (≈ 4.13 µM) with Nucleic Acid. The Inhibition in the test on Duck hepatitis B virus worked out at 81%.

On to `Nc1ccn([C@@H]2CSC(CO)O2)c(=O)n1` (single isomer, unassigned) [LAMIVUDINE], for which the half-maximal inhibitory concentration (IC50) in the test listed under Homo sapiens [5] was > 50 µg/mL. For the same compound, in the test with Vero [2], the CC50 is > 100 µg/mL. Besides, the EC50 with Nucleic Acid worked out at 0.01 µg/mL (≈ 0.0436 µM). In addition, the Inhibition in the test on Duck hepatitis B virus is 96%.

Turning to `Nc1nc2c(ncn2COCCO)c(=O)[nH]1` [ACYCLOVIR], the CC50 in the test on Vero [2] was > 100 µg/mL. For the same compound, the EC50 with Vero [3] amounted to 0.5 µg/mL (≈ 2.22 µM); in the test on Vero [4], 40 µg/mL (≈ 178 µM).

In the test on Nucleic Acid, `Nc1nc2c(ncn2COC(CO)CO)c(=O)[nH]1` [GANCICLOVIR] returned an EC50 of 1.5 µg/mL (≈ 5.88 µM).

With `C=Cc1cn(CCC(CO)CO)c(=O)[nH]c1=O`, in the test filed under Homo sapiens [1], the IC50 was > 50 µg/mL. In addition, in the test on Vero [2], the CC50 is > 100 µg/mL. The EC50 with Vero [3] was > 25 µg/mL; with Vero [4], > 50 µg/mL; with Nucleic Acid, 3 µg/mL (≈ 12.5 µM). Further, the Inhibition in the test on Duck hepatitis B virus was 77.5%.

In the case of `C=Cc1cn(COCCO)c(=O)[nH]c1=O`, the IC50 in the test filed under Homo sapiens [1] was > 50 µg/mL. The half-maximal cytotoxic concentration (CC50) in the test with Vero [2] is > 100 µg/mL. For the same compound, the EC50 in the test with Vero [3] is > 25 µg/mL; in the test with Vero [4] it was > 50 µg/mL; with Nucleic Acid, > 10 µg/mL. Moreover, in the test with Duck hepatitis B virus, the Inhibition stood at 40.6%.

For `Nc1nc(O)c2ncn(CCC(CO)CO)c2n1` [PENCICLOVIR], in the test on Nucleic Acid, the EC50 amounted to 0.3 µg/mL (≈ 1.18 µM).
